In the library only some 4.6% were active in any assay of this set; here they are far more common.
TAAR1 antagonist – antagonists of human TAAR1. inhibition, % at 3 µM. AID 624466. 1.5% of 360,000 active. CHO RD-HGA16 TAAR1, Fluo-8 calcium fluorescence, antagonist;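 active means inhibition above a per-plate cutoff, the mean inhibition of test compounds on that plate plus 3 SD, cut at about 49% in these data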;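 further: 0% = DMSO plus EC80 beta-PEA response and 100% = DMSO alone without agonist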
Target sequence (Q96RJ0 whole entry, looked up): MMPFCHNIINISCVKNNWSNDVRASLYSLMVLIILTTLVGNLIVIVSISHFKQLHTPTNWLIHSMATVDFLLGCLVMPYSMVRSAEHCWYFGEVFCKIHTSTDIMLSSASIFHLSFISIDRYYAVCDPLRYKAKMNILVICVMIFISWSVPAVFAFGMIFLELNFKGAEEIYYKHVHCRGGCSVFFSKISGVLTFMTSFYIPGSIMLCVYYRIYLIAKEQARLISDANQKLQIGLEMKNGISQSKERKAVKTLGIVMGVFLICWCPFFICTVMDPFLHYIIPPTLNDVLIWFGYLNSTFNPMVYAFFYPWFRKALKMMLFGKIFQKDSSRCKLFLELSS
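Test system – hTAAR1-expressing CHO RD-HGA16 cells, Gα16-coupled · Reagent – β-PEA at EC80 concentration, post-compound challenge · Compound dosing – 3 µM, single point · Timing – 140 s kinetic read after compound, 140 s after agonist · Detection – Fluo-8 intracellular calcium dye fluorescence, real-time kinetic reads · Control set – DMSO and EC80 PEA controls · Repeats – n of 1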
OX1R antag-1 – OX1R (human) antagonism; O43613; inhibition, % at 6.6 µM; 1.8% of 330,000 active; OX1R-expressing cells, FRET antagonist read-out; AID 485270; in the data active means inhibition mostly above about 38%, no sharp cut-off; inactive means mostly below about 40%;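 further: 0% = agonist challenge alone and 100% = reference antagonist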
TAAR1 agonist – human TAAR1 agonism; activation, % at 3 µM; AID 624467; CHO RD-HGA16 TAAR1, Fluo-8 calcium fluorescence; vehicle wells 0%, saturating PEA agonist 100%; Q96RJ0; 0.99% of 360,000 active;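 active means activation above the mean activation of all test compounds in the run plus 3 SD, cut at about 38% in these data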
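Assay system – CHO-derived RD-HGA16 cells with stable Gα16 and human TAAR1 · Compound dosing – one-point dosing at 3 µM (nominal) · Incubation – 17-24 h seeding, 75 min 37 °C dye, 30 min RT · Measured by – kinetic Fluo-8 calcium fluorescence · Control set – DMSO vehicle as 0%, PEA at EC100 as 100% · Repeats – single well for each compound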
OX1R antag-2 – blocks the human orexin 1 receptor; CHO/OX1R cells, Fluo-8 calcium fluorescence, orexin A; inhibition, % at 5 µM; 0.43% of 330,000 active;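 active means inhibition above its plate's threshold, mean inhibition of all tested compounds on the plate plus 3 SD, cut at about 37% in these data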;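 further: 0% = orexin A challenge wells and 100% = SB-334867-A antagonist wells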
GPR7 antag – human neuropeptides B/W receptor 1 antagonism. P48145. GPR7-expressing cells, fluorescence antagonist assay. inhibition, % at 4.4 µM. 1.1% of 290,000 active. AID 1861; in the data active means inhibition above about 16%, passing the limit was not always enough;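 further: cells stimulated with the agonist NPW; 0% = agonist with vehicle and 100% = vehicle without agonist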
CHO parental Ca – counter-screen: ATP calcium response change in parental CHO cells; parental CHO-K1, ATP-induced calcium, Fluo-8 fluorescence; 0.63% of 330,000 active; inhibition, % at 5.6 µM; AID 463079;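 active means inhibition above that plate's mean sample inhibition plus 3 SD, cut at about 26% in these data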;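 further: 0% = ATP-challenged DMSO wells and 100% = DMSO wells without ATP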
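Material: parental CHO cells / Compound: single nominal dose of 5.6 µM per compound / Signal: Fluo-8 fluorescence / Replicates: singlicate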
The depositor's hits bear a star; . = no result shown.

SMILES	TAAR1 antagonist	OX1R antag-1	TAAR1 agonist	OX1R antag-2	GPR7 antag	CHO parental Ca
CN1CCN(c2ccccc2NC(=O)c2cccc(OCc3ccccc3)c2)CC1	0	9	8	-14	18*	-22
Cc1ccc(S(=O)(=O)NNC(=S)NC(=O)c2ccc([N+](=O)[O-])cc2)cc1	-24	70*	2	-19	-1	-6
CCOC(=O)c1cnc2sc3c(n2c1=O)CCCC3	2	58	-1	35	23	43*
O=C(NCC1CCN(C(=O)C(=O)c2cccs2)CC1)c1ccc2ccccc2c1	7	.	4	.	.	.
CCc1nc2ccc(C(=O)N(C)Cc3ccco3)cn2c1N(C)CCCc1ccccc1	9	.	0	.	.	.
COc1cc(/C=N/Nc2nncn2/N=C/c2ccc(O)c(OC)c2)ccc1O	6	68*	5	-15	0	-11
CCOC(=O)C1(C)CCCCCN1C(=O)c1csnn1 (stereo unspecified)	-2	.	0	.	.	.
Cc1cc(=O)[nH]c(SCC(=O)N2CCCC2)n1	-11	2	2	-11	.	-1
Cn1nnnc1SCc1nnc(-c2ccccc2Br)o1	0	3	16	-15	-11	2
Cc1ccc(Oc2cccc3c2S(=O)(=O)N([C@H](C)c2ccccc2)C[C@@H](COCc2ccccc2)O3)cc1	-4	.	4	.	.	.
Cc1ccccc1NS(=O)(=O)c1ccc(C(=O)N2CCCC2)cc1	-2	18	3	-15	.	-12
CC(C)C[C@H](NC(=O)c1nc[nH]c1C(=O)NCC(=O)OC(C)(C)C)C(=O)OCc1ccccc1	2	7	-2	-36	.	-9
Cc1ccc(C(=O)NCCOc2cccc3cccnc23)cc1Cl	-23	31	24	-27	-15	-20
CCN(CC(=O)Nc1cc(Cl)ccc1C)C(=O)CCOc1ccc(C)cc1	-25	28	-3	-37	.	-21
Cc1cc(C)c2c(N)c(C(=O)Nc3ncc(C)s3)sc2n1	-10	51*	12	-14	-9	-18
O=C(NCc1ccc2c(c1)OCO2)c1ccc(=O)[nH]c1	-7	4	1	-13	-7	-16
CCN(C(=O)c1c([N+](=O)[O-])cnn1C)c1ccccc1	-2	.	1	.	.	.
COc1cc2c(cc1OC)C(C)N(S(=O)(=O)c1cn(C)c(C)n1)CC2 (stereo unspecified)	7	3	1	4	-6	-5
O=C(O)c1ccc(N/N=C/C=C/c2ccc([N+](=O)[O-])o2)cc1	42	63	33	49*	-2	52*
N#CCc1nc2ccc(S(=O)(=O)N3CCOCC3)cc2s1	-1	6	6	41*	5	35*
c1ccc(-c2cc(CSc3nc4ccccc4[nH]3)on2)cc1	37	89*	10	75*	-8	44*
COC(=O)C1CCN(C(=O)COC(=O)CSc2ccc(C(N)=O)cc2[N+](=O)[O-])CC1	-12	37*	1	-7	.	-1
CC(C)(C)S(=O)N1Cc2cc(CO)ccc2[C@H]1CCO (stereo partly specified)	-1	.	2	.	.	.
CCCNC(=O)/C(C#N)=C1\N=C(NC(=O)c2ccco2)c2ccccc21	-6	47*	1	-6	6	-2
COc1cc(NC(=S)NCCC(c2ccccc2)c2ccccc2)c(OC)cc1Cl	10	58*	1	3	-10	-13
SMILES	TAAR1 antagonist	OX1R antag-1	TAAR1 agonist	OX1R antag-2	GPR7 antag	CHO parental Ca
COC(=O)[C@]12CCCCC=C1N(Cc1ccc(Cl)cc1Cl)C(=O)[C@H](CC(=O)NCc1ccc(OC)c(OC)c1)C2	11	.	0	.	.	.
Cc1cccc(NC(=O)c2cc(-c3ccc(C)s3)nc3ccccc23)n1	51*	27	10	-33	-15	-32
Cc1ccc([C@H]2C[C@]34CN(Cc5ccccc5)S(=O)(=O)[C@H]3C[C@H]2O4)cc1	1	.	0	.	.	.
COc1ccccc1C(=O)Nc1cccc2c1CCCC2	0	27*	-2	-5	-7	-19
c1ccc(-c2noc(-c3cccc4ccccc34)n2)nc1	-8	66*	25	-9	-8	-36
CC1(C(=O)Nc2ccc3c(c2)OCCO3)CN(S(C)(=O)=O)CC(=O)N1CCCN1CCOCC1 (stereo unspecified)	-8	.	1	.	.	.

Compound activity deposited in PubChem BioAssay by The Scripps Research Institute Molecular Screening Center.
